Source: PubChem BioAssay (Johns Hopkins Ion Channel Center)
TRPC6 inhibitor: mouse TRPC6 channel inhibition | Q61143 | AID 2553 | B-score at 10 µM | 310,000 compounds, 1.1% hits | HEK293-TRPC6, membrane potential dye, ACh-evoked depolarization; active compounds read low;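 active = B-score under library mean minus 3 SD, initial fluorescence not abnormally high, positive integrated signal ratio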;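 also: B-score derived from integrated fluorescence ratio over the kinetic read; more negative B-score means stronger inhibition of depolarization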
TRPC6 activator: activates the mouse TRPC6 cation channel. HEK293-TRPC6 membrane potential dye fluorescence; active compounds read high. B-score at 10 µM. 310,000 compounds, 0.13% hits;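 active = B-score of the integrated fluorescence ratio above library mean plus 3 SD, and starting fluorescence ratio within library mean plus 5 SD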;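 also: higher score means more depolarization so channel activation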
TRPC4 block: TRPC4 (mouse) channel inhibition. AID 2247. HEK293 TRPC4beta/mu-opioid, DAMGO-evoked Fluo4 calcium flux; active compounds read low. Q9QUQ5. 300,000 compounds, 0.39% hits. B-score at 10 µM;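 active = B-score over 3 SD under the library average, no early fluorescence shift, positive overall ratio signal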
Target sequence (Q9QUQ5 whole entry, looked up): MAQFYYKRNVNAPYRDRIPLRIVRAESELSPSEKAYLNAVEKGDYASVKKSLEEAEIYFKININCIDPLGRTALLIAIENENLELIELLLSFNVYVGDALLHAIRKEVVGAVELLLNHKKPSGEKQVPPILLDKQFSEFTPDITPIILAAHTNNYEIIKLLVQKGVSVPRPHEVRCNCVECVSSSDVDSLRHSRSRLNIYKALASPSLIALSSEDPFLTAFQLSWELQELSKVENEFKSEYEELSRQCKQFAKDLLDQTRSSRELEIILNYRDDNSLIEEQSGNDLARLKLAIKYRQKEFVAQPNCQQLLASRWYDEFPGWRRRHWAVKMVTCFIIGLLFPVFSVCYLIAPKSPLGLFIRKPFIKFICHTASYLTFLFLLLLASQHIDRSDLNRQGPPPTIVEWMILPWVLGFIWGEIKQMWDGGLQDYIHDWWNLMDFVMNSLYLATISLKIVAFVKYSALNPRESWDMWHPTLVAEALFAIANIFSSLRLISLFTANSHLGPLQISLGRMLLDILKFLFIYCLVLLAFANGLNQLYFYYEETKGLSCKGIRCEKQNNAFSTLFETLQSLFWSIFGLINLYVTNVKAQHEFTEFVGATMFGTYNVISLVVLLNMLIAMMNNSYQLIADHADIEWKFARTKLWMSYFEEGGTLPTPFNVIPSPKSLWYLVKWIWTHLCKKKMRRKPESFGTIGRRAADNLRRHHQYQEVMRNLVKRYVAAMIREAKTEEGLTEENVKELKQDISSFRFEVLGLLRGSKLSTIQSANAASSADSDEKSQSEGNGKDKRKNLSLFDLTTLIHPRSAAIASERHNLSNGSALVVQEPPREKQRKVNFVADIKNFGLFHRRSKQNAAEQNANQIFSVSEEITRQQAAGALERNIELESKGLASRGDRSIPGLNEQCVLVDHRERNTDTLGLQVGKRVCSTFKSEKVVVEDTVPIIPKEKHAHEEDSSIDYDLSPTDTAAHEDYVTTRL
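Assay system: TRPC4beta/mu-opioid receptor HEK293 cell line; compound dosing: single concentration per test compound; detection: Fluo4 Ca2+ flux fluorescence; evaluation: per-well B score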
Kir21 inh: Kir2.1 (mouse) channel inhibition; HEK293-Kir2.1, FluxOR thallium flux fluorescence; active compounds read low; B-score at 10 µM; AID 1672; 310,000 compounds, 0.85% hits; P35561;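 active = fluorescence ratio B-score at or below minus 3 SD of library scores, with starting-brightness B-score within 2 SD, cut at about -4.2 in these data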;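 also: channel flux triggered by added potassium and thallium sulfate stimulus; B-score of peak minus minimum fluorescence over baseline after thallium stimulus; more negative B-score means stronger Kir2.1 block with less thallium influx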
TRPC4 agonist: opens the mouse TRPC4 cation channel; Q9QUQ5; HEK293 TRPC4beta/mu-opioid, Fluo4 calcium fluorescence; active compounds read high; B-score at 10 µM; 310,000 compounds, 0.49% hits; AID 2237;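 active = B-score above 5 SD of library B-scores, and initial fluorescence ratio not above library mean plus 5 SD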;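 also: positive B-score marks a calcium rise read as TRPC4 activation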
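Technique: kinetic Fluo4 calcium fluorescence; Test system: TRPC4beta and mu-opioid receptor HEK293 stable cells; Measure: B-scored integrated calcium fluorescence ratio; Benchmarks: low control buffer alone, high control maximal DAMGO; Schedule: 45 min room-temperature Fluo4 loading, 110 s read.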
TRPC4 potent: allosterically enhances the mouse TRPC4 cation channel. Q9QUQ5. HEK293 TRPC4beta/mu-opioid, DAMGO EC20, Fluo-4 Ca2+ flux; active compounds read high. 310,000 compounds, 0.42% hits. B-score at 10 µM;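 active = B-score of calcium response area above 5 SD of library B-scores, with initial fluorescence ratio within 5 SD of library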
Numbers stand for hits; i = inactive. This is a sample that favours compounds with a hit; in the whole collection about 2.9% have one here.

SMILES	TRPC6 inhibitor	TRPC6 activator	TRPC4 block	Kir21 inh	TRPC4 agonist	TRPC4 potent
Cc1ccc(CC(=O)N2CCN(C)CC2)cc1	i	i	i	i	i	i
O=C(c1ccc(C(F)(F)F)cc1)C1CCCN(Cc2ccncc2)C1 (stereo unspecified)	i	i	i	i	51	i
CCOc1ccc(C(C)=O)cc1Cn1ccsc1=N	i	i	-5	i	i	i
COc1ccc(Br)cc1CN1CCN(C(=O)Cc2ccccc2)CC1	i	i	-6	i	i	i
COCCNCCOc1ccc(C(C)(C)c2ccccc2)cc1	i	i	i	-12	i	i
CSc1ccc(C(=O)C2CCCN(CCCn3cccn3)C2)cc1 (stereo unspecified)	i	i	i	i	83	i
COc1ccc(C2CN(C)CC2C(=O)c2ccc(F)cc2)cc1Cl (stereo unspecified)	i	i	i	i	i	i
C=CCn1c(O)c(N=Nc2c(C)n(C)n(-c3ccccc3)c2=O)c(=O)[nH]c1=S	i	i	i	i	45	i
CC1C(c2cccs2)=[N+]([O-])C(C)(C(=O)c2cccs2)N1O (stereo unspecified)	i	i	i	i	i	i
COc1cccc(O)c1CN1CCCC(C(=O)c2sccc2C)C1 (stereo unspecified)	i	i	-9	i	i	i
CCn1cc(CN2CCCC(C(=O)c3cccc(OC)c3)C2)c(C)n1 (stereo unspecified)	i	i	i	i	53	i
CC1CCC(NC(=O)CNC(=S)N2CC3CC(C2)c2cccc(=O)n2C3)CC1 (stereo unspecified)	i	i	i	i	i	i
CC(N)Cc1c[nH]c2ccc(Cl)cc12 (stereo unspecified)	i	i	i	i	i	13
COC(=O)CCCC(NC(=S)N1CC2C[C@@H](C1)Cn1c2cccc1=O)C(=O)OC (stereo partly specified)	i	i	i	i	i	i
COc1cc(OC)c2c(c1)O[C@@H](c1ccc(OC)c(OC)c1)[C@H](O)C2	i	i	i	i	i	i
CC(C)(C#CCCCCC#CC(C)(C)[N+](C)(C)C)[N+](C)(C)C	i	i	i	i	i	i
COc1ccc(-n2c(CNCCc3ccc(C)cc3)nc3ccccc3c2=O)cc1	i	i	i	i	134	i
CCC(=O)C(CCN1CCOCC1)(c1ccccc1)c1ccccc1	i	i	i	i	62	i
CN(C)CC#CCn1c2ccccc2c2ccccc21	i	i	i	-5.6	i	i
COc1ccc(-[n+]2c(-c3ccccc3)cc(-c3ccccc3)cc2-c2ccccc2)cc1	i	i	i	-7.5	i	i
CCOc1cc(CNCCc2ccccc2F)ccc1OC	i	i	i	i	i	i
CC(NS(C)(=O)=O)c1nnc2n1-c1ccc(Br)cc1C(c1ccccc1Cl)=NC2 (stereo unspecified)	i	i	i	i	i	i
Cc1ccc(C(=O)N[C@@H](C)CN2C3=NC[C@H](Cc4ccccc4)N3C[C@H]2Cc2ccc(O)cc2)cc1Br	i	i	i	-5.4	i	i
COc1ccccc1-n1c(-c2ccccc2Cl)nc2ccccc2c1=O	i	i	i	i	i	i
CCN1C(=O)/C(=C/c2ccc(N(CC)CC)cc2OC)C(=O)NC1=S	i	i	i	i	i	i
SMILES	TRPC6 inhibitor	TRPC6 activator	TRPC4 block	Kir21 inh	TRPC4 agonist	TRPC4 potent
CC(Cc1ccccc1)NC(N)=O (stereo unspecified)	i	i	i	i	i	i
COc1nc2ccccc2c(=O)n1-c1ccc(C)cc1	i	i	i	i	i	i
CN/C=C(/Cl)P(=O)(OC(C)C)OC(C)C	i	i	i	i	i	i
COc1cccc(CNCCc2c[nH]c3ccccc23)c1	i	i	i	i	i	i
O=C(Cc1ccccc1)N1CCN(CCCc2ccccc2)CC1	i	i	i	i	i	i
O=C(CCCc1ccccc1)NCCc1cnc[nH]1	i	i	i	i	143	i
CN1CCN(Cc2cc(=O)n3ccsc3n2)CC1	i	i	i	i	i	27
COc1cc(/C=C/[N+](=O)[O-])ccc1O	i	i	i	i	i	i
CC1(C)CC(CCNCc2ccc3c(c2)OCO3)(Cc2ccccc2)CCO1 (stereo unspecified)	i	i	i	i	60	i
Cc1ccc(CNCCc2ccccc2F)cc1	i	i	i	i	i	i
Cc1cc(C=O)c(C)n1C1CC1	i	i	i	i	i	i
C[C@]12CC[C@H]3[C@@H](CCC4=CC(=O)CC[C@@]43O)[C@@H]1CCC2=O	i	i	i	i	i	i
CCOC(=O)c1c(-n2c(C)cc(/C=C3/C(=O)NC(=O)N(CC)C3=O)c2C)sc2c1CCCC2	i	i	i	i	i	i
COc1nc2ccccc2c(=O)n1-c1ccc(Cl)cc1	i	i	i	i	i	11
CCN(CC)CC(=O)Nc1ccc(Cl)cc1C(=O)c1ccccc1	i	i	-6	i	i	i
COc1ccc(C(C)=O)cc1CC(C(=O)c1ccc(C)cc1)N(C)C (stereo unspecified)	i	i	i	i	i	i
COc1ccc(SCC2CN(C)CCC2c2ccc(F)cc2)cc1 (stereo unspecified)	i	i	i	-4.8	i	i
Oc1ccc(-[n+]2c(-c3ccccc3)cc(-c3ccccc3)cc2-c2ccccc2)cc1	i	i	i	-10	i	i
COc1ccc(CNCCc2ccccc2F)c(OC)c1C	i	i	i	-5.54	i	i
CCOC(=O)C(O)(c1ccc(NC(=S)NC(=O)c2ccc(Cl)cc2Cl)c(C)c1)C(F)(F)F (stereo unspecified)	i	i	i	i	i	16
CCCCCCC(Cl)(Cn1ccnc1)c1ccccc1 (stereo unspecified)	i	i	i	i	i	i
COc1ccc(OC)c(CN2CCCC(C(=O)c3sccc3C)C2)c1 (stereo unspecified)	i	i	-6	i	i	i
O=C(c1cccc2ccccc12)C1CCCN(C2CCC2)C1 (stereo unspecified)	i	i	i	i	i	10
O=C(Cc1ccccc1)N1CCN(Cc2cccc(Br)c2)CC1	i	i	-5	i	i	i
CN(C)C(CNC(=O)Cc1ccc(Br)cc1)c1ccccc1 (stereo unspecified)	i	i	i	i	175	i
O=P(Nc1c(Cl)cccc1Cl)(c1ccccc1)c1nc2c(s1)CCCC2 (stereo unspecified)	i	i	i	i	i	i
O=c1[nH]c(=O)n(C2CCCCC2)c(O)c1/C=C/C=Nc1ccccc1	i	i	i	i	i	i
C[C@H]1CCCC(=O)CCC/C=C/c2cc(O)cc(O)c2C(=O)O1	i	i	i	-4.4	i	i
Brc1ccc2c(c1)C(OC1CN3CCC1CC3)c1ccccc1CS2 (stereo unspecified)	i	i	i	-8.91	i	29
